The test system of data set [1] is Mycobacterium tuberculosis. The data set can be described thus: (§1) Inhibition of Mycobacterium tuberculosis 20S open gate mutant using Suc-LLVY-AMC as substrate and measured every 30 secs for 30 mins by microtiter plate assay. An outline of the steps:
(§2)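 Mtb20S open-gate form, expressed and purified in-house, 8 nM in the enzyme solution. Buffer: 20 mM HEPES pH 7.5, 0.5 mM EDTA, 0.1 mg/mL BSA. Suc-LLVY-AMC at 100 µM final. Run at 25 °C with a three-fold inhibitor dilution series, DMSO under 0.5% final. Fluorescence 340/460 nm read every 30 s for 30 min. Rates fitted against log inhibitor concentration to give IC50; triplicate wells.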

Data set [2] is described as follows: as §1. An outline of the steps:
as §2

For data set [3], the system named is human 20S proteasome subunit beta-5c versus Mycobacterium tuberculosis 20S open gate mutant. The data set can be described thus: Selectivity index, ratio of IC50 for human 20S proteasome subunit beta-5c to IC50 for Mycobacterium tuberculosis 20S open gate mutant. The data set is classed as toxicity. To be noted: read-out: Ratio IC50.
Data set [4] has as its system human 20S proteasome subunit beta-5i versus Mycobacterium tuberculosis 20S open gate mutant. The data set can be described thus: Selectivity index, ratio of IC50 for human 20S proteasome subunit beta-5i to IC50 for Mycobacterium tuberculosis 20S open gate mutant. The data set is classed as toxicity. Conditions: read-out: Ratio IC50.

For the compound `Cc1cc(C(=O)N[C@@H](CC(=O)N2CCC[C@@H]2c2ccccc2)C(=O)N[C@@H](C)C(=O)NCc2ccc(F)cc2F)no1`, the inhibition result in data set [1] is “Dose-dependent effect”. Inhibition in data set [2] was half-maximal at 3 nM (IC50). Besides, the selectivity ratio in data set [3] is > 33300; in data set [4], 2630.
In the same order, the values of `Cc1cc(C(=O)N[C@@H](CC(=O)N2CCC[C@@H]2c2ccccc2)C(=O)N[C@@H](C)C(=O)NCc2c(F)cccc2F)no1` are “Dose-dependent effect”, 7 nM, > 14300 and 2870.
As to `Cc1cc(C(=O)N[C@@H](CC(=O)N2CCC[C@@H]2c2ccccc2)C(=O)N[C@@H](C)c2ncc(-c3ccccc3)[nH]2)no1`, the IC50 in data set [2] was found to be 25 nM. The selectivity ratio in data set [3] and in data set [4] was > 4000 in each case.
In data set [2], `Cc1cc(C(=O)N[C@@H](CC(=O)N2CCC[C@@H]2c2ccccc2)C(=O)N[C@@H](C)c2ncc(-c3ccccc3F)[nH]2)no1` registered an IC50 of 8 nM. For the same compound, the selectivity ratio in data set [3] and in data set [4] was > 12500 each time.
For the compound `COc1ccccc1CNC(=O)[C@H](C)NC(=O)[C@H](CC(=O)N1CCC[C@@H]1c1ccccc1)NC(=O)c1cc(C)on1`, the inhibition result in data set [1] is “Dose-dependent effect”. Besides, the IC50 in data set [2] is 65 nM. For the same compound, the selectivity ratio in data set [3] and in data set [4] was > 1500 each time.
In data set [2], `Cc1cc(C(=O)N[C@@H](CC(=O)N2CCC[C@@H]2c2ccccc2)C(=O)N[C@@H](C)c2ncc(-c3ccc(F)cc3F)[nH]2)no1` registered an IC50 of 13 nM. In addition, the selectivity ratio in data set [3] and in data set [4] was > 7700 in each case.
`Cc1cc(C(=O)N[C@@H](CC(=O)N2CCCC[C@@H]2C)C(=O)N[C@@H](C)C(=O)NCc2ccc(F)cc2F)no1`: in data set [1], the inhibition result is “Dose-dependent effect”. Further, the IC50 in data set [2] worked out at 7 nM. Further, the selectivity ratio in data set [3] is 202; in data set [4], 3.7.
Consider `Cc1cc(C(=O)N[C@@H](CC(=O)N2CCCC[C@@H]2C)C(=O)N[C@@H](C)c2ncc(-c3ccccc3)[nH]2)no1`, for which, in data set [2], the IC50 was 470 nM.
The same measure, in the same setting: the result for `CC[C@@H]1CCCCN1C(=O)C[C@H](NC(=O)CCC(C)C)C(=O)N[C@@H](C)c1ncc(-c2ccc(F)cc2F)[nH]1` reads 30 nM.

As usually defined, the IC50 is the concentration that gives 50% inhibition. Low values mean greater potency in that assay, high ones weaker potency in that assay.

Source of the values: ChEMBL document CHEMBL4414599, “Selective Phenylimidazole-Based Inhibitors of the Mycobacterium tuberculosis Proteasome” (J Med Chem, 2019).
